Sampled rows, rich in hits. Any-hit rate of the full collection: about 4.1%.
Cl transport mod: modulators of human KCC2 chloride dependent transport; Q9H2X9; B-score of Tl+ flux slope (higher = more flux/activation; lower = inhibition) at 10 µM; hit rate 2.2% among 190,000; KCC2 cells, thallium flux FluoZin-2 fluorescence; AID 1456;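 active = thallium flux slope and its plate-corrected score both differing from the plate sample mean at a set confidence after two filtering rounds, in either direction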;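 note: slope of fluorescence scaled to starting intensity during 10 to 20 s after thallium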
KCNK9 block: blocks the human KCNK9 two-pore domain potassium channel. Q9NPC2. HEK293 KCNK9, FluxOR thallium flux fluorescence; stronger effect = lower value. B-score at 10 µM. hit rate 1.2% among 310,000;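 active = ratio B-score over 3 SD below the library mean, with starting fluorescence within 5 SD of its mean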;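 note: negative B-score means less thallium flux so channel inhibition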
KCNK3 block: human KCNK3 channel inhibition, primary screen; hit rate 0.84% among 340,000; CHO-KCNK3 thallium flux, FluxOR fluorescence; stronger effect = lower value; AID 602410; B-score at 10 µM;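 active = B-score under library mean minus 4 SD, starting fluorescence ratio at most library mean plus 5 SD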;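 note: more negative B-score means stronger inhibition of thallium flux through KCNK3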
KCNQ1 inh: inhibitors of human KCNQ1 potassium channel | CHO-K1 KCNQ1, FluxOR thallium flux fluorescence; stronger effect = higher value | B-score at 10 µM | hit rate 1.3% among 310,000 | P51787 | AID 2642;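 active = compounds whose thallium flux B-score, printed positive for inhibition, exceeds three library SD while starting fluorescence stays within three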;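 note: channel opened by potassium depolarization with thallium stimulus after 20 min compound exposure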
KCNQ1 pot: potentiators or activators of human KCNQ1 potassium channel. AID 2648. B-score at 10 µM. CHO-K1 KCNQ1, thallium flux FluxOR fluorescence; stronger effect = higher value. hit rate 0.35% among 310,000. P51787;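 active = fluorescence ratio B-score, a plate-corrected score, at least three library SD, with initial intensity B-score within 5 SD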
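assay system = KCNQ1-transfected CHO-K1 cells | medium = assay buffer with matched DMSO | probe or stimulus = depolarizing K+/Tl+ stimulus, K2SO4 and Tl2SO4 each 12.5 mM in 5x stock | dosing = single dose | incubation = dye 90 min, compound 20 min, room temperature | detection = kinetic FluxOR fluorescence, 10 s baseline plus 110 s post-stimulus | evaluation = ratio B score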
hERG rescue: compounds protecting human hERG from proarrhythmic drug block; AID 1511; CHO-hERG, FluxOR thallium flux, dofetilide IC70 present; activation (rescue from dofetilide block), less the hit threshold, % at 10 µM; hit rate 0.51% among 310,000;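 active = activation above the mean of controls blocked by dofetilide plus 5 SD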;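 note: thallium influx through hERG after potassium depolarization seen as dye fluorescence rise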
Target sequence (Q12809 whole entry, looked up): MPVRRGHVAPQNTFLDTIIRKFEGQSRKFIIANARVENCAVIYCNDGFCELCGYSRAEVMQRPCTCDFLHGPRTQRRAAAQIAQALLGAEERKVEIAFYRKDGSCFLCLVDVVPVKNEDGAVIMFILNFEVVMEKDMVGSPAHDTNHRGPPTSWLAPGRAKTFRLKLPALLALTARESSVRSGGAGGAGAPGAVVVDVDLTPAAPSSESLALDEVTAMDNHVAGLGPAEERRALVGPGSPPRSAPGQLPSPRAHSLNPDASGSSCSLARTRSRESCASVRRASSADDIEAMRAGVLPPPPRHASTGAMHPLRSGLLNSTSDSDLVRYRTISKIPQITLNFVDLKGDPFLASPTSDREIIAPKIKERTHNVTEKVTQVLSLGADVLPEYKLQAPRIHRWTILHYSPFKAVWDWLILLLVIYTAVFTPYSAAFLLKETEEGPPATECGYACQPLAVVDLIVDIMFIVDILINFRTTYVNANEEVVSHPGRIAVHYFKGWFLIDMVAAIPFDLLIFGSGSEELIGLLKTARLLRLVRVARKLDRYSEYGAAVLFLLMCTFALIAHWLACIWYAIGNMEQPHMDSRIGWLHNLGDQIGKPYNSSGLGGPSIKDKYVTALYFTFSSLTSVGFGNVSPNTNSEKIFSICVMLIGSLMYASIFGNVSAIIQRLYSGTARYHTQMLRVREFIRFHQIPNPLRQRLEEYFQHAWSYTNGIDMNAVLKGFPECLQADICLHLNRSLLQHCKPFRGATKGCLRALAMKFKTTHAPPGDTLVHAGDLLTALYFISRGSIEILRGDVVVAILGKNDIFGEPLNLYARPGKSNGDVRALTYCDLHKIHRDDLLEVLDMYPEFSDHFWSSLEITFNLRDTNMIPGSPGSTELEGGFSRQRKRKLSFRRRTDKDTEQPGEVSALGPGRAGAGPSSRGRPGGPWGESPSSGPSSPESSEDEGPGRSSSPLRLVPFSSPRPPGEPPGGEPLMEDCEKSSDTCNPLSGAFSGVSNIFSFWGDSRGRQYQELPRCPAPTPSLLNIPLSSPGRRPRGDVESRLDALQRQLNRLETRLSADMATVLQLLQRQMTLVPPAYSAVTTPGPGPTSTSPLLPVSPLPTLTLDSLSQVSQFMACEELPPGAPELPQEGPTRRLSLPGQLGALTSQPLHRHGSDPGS
KCC2 secondary: KCC2 (human) modulation, secondary assay. HEK293-KCC2, thallium flux, FluoZin2 fluorescence; stronger effect = higher value. shares compounds with Cl transport mod. hit rate 15% among 3,700. normalised thallium flux (F/F0 slope) at 10 µM;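 active = thallium flux slope above the same plate's solvent-only control mean plus 3 SD; inconclusive = the two replicate wells disagree; inactive = no significant difference from solvent-only control wells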
KCC2 bumet counter: bumetanide-insensitive thallium flux in KCC2 cells with ouabain, counter-screen; AID 1714; shares compounds with Cl transport mod; hit rate 49% among 3,700; HEK293-KCC2 + bumetanide/ouabain, thallium flux FluoZin2; stronger effect = higher value; normalized thallium flux at 10 µM;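 active = thallium entry rate above the same plate's blocked-transporter control wells by more than 3 SD; inconclusive = the two repeat wells disagree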;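 note: raw slope of fluorescence over initial fluorescence between 10 and 20 s after thallium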
KCC2 sec2: KCC2 (human) modulation, second secondary assay | shares compounds with Cl transport mod | normalized thallium flux at 10 µM | hit rate 23% among 3,700 | AID 1715 | HEK293-KCC2, thallium flux FluoZin2 fluorescence; actives lie on both sides; F/F0 rise rate, 10–20 s post-thallium;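 active = thallium flux slope more than 3 SD above or below the plate's solvent-only control mean, mostly below; inconclusive = the two repeat wells disagreed; inactive = no significant shift from solvent-only controls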;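 note: raw slope with 0.1% DMSO as baseline and bumetanide as block control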
HEK counter1: acts in parental HEK cells, KCC2 counter-screen; hit rate 46% among 3,700; thallium flux rate (normalised fluorescence) at 10 µM; HEK293 parental cells, thallium flux FluoZin2, ouabain; baseline-ratio fluorescence slope, 10–20 s after thallium; shares compounds with Cl transport mod; AID 1716;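 active = thallium flux rate significantly above the same plate's solvent-only control wells, beyond their mean plus 3 SD; inconclusive = the two replicate wells gave conflicting results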
KCC2 retest ouab: KCC2 (human) modulation, ouabain retest; raw Tl+ flux slope (below DMSO = inhibition, above = activation) at 10 µM; shares compounds with Cl transport mod; HEK293-KCC2, thallium flux FluoZin2 fluorescence; bidirectional: low = inhibitor, high = activator; hit rate 48% among 3,700;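 active = thallium flux slope beyond 3 SD from same-plate DMSO control mean in most replicates, usually higher, sometimes lower; inconclusive = repeat tests gave conflicting results; inactive = no significant difference from controls in most replicates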;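 note: slope of initial-normalized fluorescence between seconds 10 and 20 after thallium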
HEK counter2: acts in parental HEK cells, second KCC2 counter-screen; HEK293 parental, thallium flux FluoZin-2 fluorescence slope; thallium flux slope at 10 µM; hit rate 33% among 3,700; AID 1718; shares compounds with Cl transport mod;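 active = thallium flux slope above the same plate's solvent-control mean plus 3 SD in both duplicate wells; inconclusive = duplicate wells that disagreed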;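 note: run without ouabain in cells lacking the KCC2 cotransporter; slope of fluorescence scaled to its starting value between 10 and 20 s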
* marks the source's active call; other numbers are inactive results; i = inactive; ? = inconclusive; nt = no result given.

SMILES | Cl transport mod | KCNK9 block | KCNK3 block | KCNQ1 inh | KCNQ1 pot | hERG rescue | KCC2 secondary | KCC2 bumet counter | KCC2 sec2 | HEK counter1 | KCC2 retest ouab | HEK counter2
COc1ccc(CNC(=O)C2COc3ccccc3O2)c(OC)c1 (stereo not given) | nt | i | i | i | i | -13 | 0.01 | 0.0057 | 0.034 | 0.0042 | 0.019 | 0.012
COC(=O)c1cc(S(=O)(=O)N2CCN(c3cccc(C)c3C)CC2)c[nH]1 | nt | i | i | i | i | -10 | nt | nt | nt | nt | nt | nt
C[n+]1c(/C=C/c2ccc(O)cc2)ccc2ccccc21 | nt | i | i | i | i | -11 | nt | nt | nt | nt | nt | nt
COc1ccc(NC(=O)C(c2ccc(OC)cc2)N(Cc2ccco2)C(=O)CC2NC(=O)NC2=O)cc1 (stereo not given) | -0.71 | i | i | i | i | -1 | nt | nt | nt | nt | nt | nt
COc1cc(CCC(=O)NNC(=O)c2ccc(Cl)cc2)cc(OC)c1OC | nt | i | i | i | i | 0 | nt | nt | nt | nt | nt | nt
Cc1cc(C)nc(N/N=C/c2ccccc2Cl)n1 | 0.098 | i | i | i | i | -8 | nt | nt | nt | nt | nt | nt
CCCC1(CCC)NC(=O)N(CC(=O)Nc2ccc(Cl)c(S(=O)(=O)N3CCOCC3)c2)C1=O | nt | nt | i | nt | nt | nt | nt | nt | nt | nt | nt | nt
CCOC(=O)c1sc(-c2cccc(C(F)(F)F)c2)nc1O | 8.1* | i | i | i | i | -1 | 0.0071 | 0.015* | 0.03 | 0.012* | ? | 0.014*
OCc1ccccc1OCCOc1ccc(Cl)c2cccnc12 | -2.2 | i | i | i | i | -5 | nt | nt | nt | nt | nt | nt
O=C(NC1CCCCCC1)c1ccc[nH]c1=S | 12* | i | i | i | i | -14 | 0.013* | 0.039* | 0.029 | 0.016* | 0.038* | 0.011*
O=C(Cn1cnc2c(nnn2Cc2ccccc2)c1=O)c1ccc(Cl)cc1 | -4.1* | i | i | i | i | -5 | 0.01 | ? | ? | 0.008 | 0.018* | 0.011
N#Cc1ccc(-c2csc(NNC(=O)c3ccccc3)n2)cc1 | nt | i | i | i | i | -9 | nt | nt | nt | nt | nt | nt
Cc1cc2oc(=O)cc(CN3CCOCC3)c2cc1C | 6.9* | i | i | i | i | -8 | 0.0062 | 0.0053 | 0.026* | 0.0076 | 0.018 | 0.011
c1ccc(Cn2c(NCc3ccncc3)nc3ccccc32)cc1 | -0.3 | i | i | i | i | -13 | nt | nt | nt | nt | nt | nt
CCOC(=O)c1cc(C)sc1NC(=O)CSc1nnnn1C | nt | i | i | i | i | -6 | nt | nt | nt | nt | nt | nt
COc1cc(NC(=S)NC(=O)c2ccco2)ccc1NC(=O)C(C)C | 5.2* | i | i | i | i | -22 | 0.0099 | 0.012* | 0.031 | 0.012* | ? | 0.011
NC(=O)c1ccccc1NC(=O)Nc1cccc2ccccc12 | -4.1* | i | i | i | i | -9 | ? | 0.0063 | 0.029 | 0.006 | 0.019 | 0.0095
Cc1onc(-c2ccccc2)c1C(=O)Nc1nc2c(s1)CCCC2 | 0.6 | i | i | i | i | -2 | nt | nt | nt | nt | nt | nt
CCCCNC(=S)N/N=C/c1cc(C)ccc1C | 4.3* | i | i | i | i | 2 | ? | 0.0091* | 0.035 | 0.012* | ? | 0.014*
O=C(CCC(=O)c1cccs1)OCc1ccc([N+](=O)[O-])cc1 | nt | nt | i | nt | nt | nt | nt | nt | nt | nt | nt | nt
O=C1NC2(CCCc3ccccc32)C(=O)N1Cc1nnc(-c2ccccc2Br)o1 (stereo not given) | -0.52 | i | i | i | i | -13 | nt | nt | nt | nt | nt | nt
COc1ccc(CCN(C)C(=S)Nc2ccc(SC(F)F)cc2)cc1OC | nt | i | i | i | i | 1 | nt | nt | nt | nt | nt | nt
COc1cc(-c2cc(C(=O)Nc3ccc(O)cc3)c3ccccc3n2)cc(OC)c1OC | 0.065 | i | i | i | i | -15 | nt | nt | nt | nt | nt | nt
CC(=O)Nc1ccc(S(=O)(=O)NN=CCCc2ccccc2)cc1 | nt | nt | i | nt | nt | nt | nt | nt | nt | nt | nt | nt
COc1ccc(NC(=O)CSc2nnc(Cc3ccccc3)o2)c(OC)c1 | -3.9* | i | i | i | i | -7 | 0.0071 | 0.0052 | 0.029 | ? | 0.014* | 0.0098
SMILES | Cl transport mod | KCNK9 block | KCNK3 block | KCNQ1 inh | KCNQ1 pot | hERG rescue | KCC2 secondary | KCC2 bumet counter | KCC2 sec2 | HEK counter1 | KCC2 retest ouab | HEK counter2
CCc1nnc(NC(=O)CSc2nnc(COc3ccccc3C)o2)s1 | nt | i | i | i | i | -13 | 0.0058 | ? | 0.025* | ? | 0.016* | 0.011
CCOC(=O)c1cc(-c2csc(COc3ccccc3)n2)on1 | -1.6 | i | i | i | i | -10 | nt | nt | nt | nt | nt | nt
CC(C)(C)n1[nH]c2c3c(ccc2c1=O)C(=O)c1ccccc1C3=O | nt | i | i | i | i | -10 | 0.0056 | 0.0053 | 0.029 | 0.0082 | 0.019 | 0.012
S=c1[nH]cc(Cc2ccccc2)s1 | 40* | i | i | i | i | 4 | 0.026* | 0.12* | 0.032 | 0.035* | 0.068* | 0.021*
O=C(CCc1ccccc1Cl)Nc1cc(S(=O)(=O)N2CCOCC2)ccc1N1CCCC1 | nt | nt | i | nt | nt | nt | nt | nt | nt | nt | nt | nt
COc1ccc(N2CCN(CCCn3c(=S)[nH]c4ncccc4c3=O)CC2)cc1 | 8.9* | i | i | i | i | -2 | 0.0071 | 0.032* | 0.037 | 0.02* | 0.031* | 0.018*
Cc1ccc(S(=O)(=O)N[C@H](C(=O)OCC(=O)NC(=O)c2cccn2C)C(C)C)cc1 | nt | nt | i | nt | nt | nt | nt | nt | nt | nt | nt | nt

Source: PubChem
